Source: ChEMBL document CHEMBL1151702, “Using an aryl phenanthroimidazole moiety as a conjugated flexible intercalator to improve the hybridization efficiency of a triplex-forming oligonucleotide” (Bioorg Med Chem, 2008)

How the values were obtained:
Type in all cases: nucleic-acid assay
[1] = tested on: Nucleic Acid; test: Binding affinity to synthetic double stranded DNA D3 at 1.5 uM at pH 6.0 by thermal denaturation study
Procedure, shortened: (§1)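 Parallel triplex melting: target duplex assembled from strands at 1.0 µM each, TFO third strand added at 1.5 µM. Buffer 20 mM sodium cacodylate, 100 mM NaCl, 10 mM MgCl₂, at the pH of the line. Samples heated to 80 °C for 5 min, cooled to 5 °C and held 30 min. Absorbance read at 260 nm while heating at 1.0 °C/min; Tm taken as the first-derivative maximum.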

[2] = tested on: Nucleic Acid; test: Binding affinity to synthetic oligonucleotide ON18 at 1.0 uM at pH 6.0 by thermal denaturation study
Procedure, shortened: (§2)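 Duplex melting: complementary strands at 1.0 µM each in 20 mM sodium cacodylate, 100 mM NaCl, 10 mM MgCl₂, at the pH of the line. Annealed at 80 °C for 5 min, then cooled to 5 °C and held 30 min. UV absorbance read at 260 nm with heating at 1.0 °C/min; Tm is the maximum of the first-derivative curve.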

[3] = tested on: Nucleic Acid; test: Binding affinity to synthetic double stranded DNA D1 at 1.5 uM at pH 6.0 by thermal denaturation study; procedure, shortened: as §1
[4] = tested on: Nucleic Acid; test: Binding affinity to synthetic oligonucleotide ON19 at 1.0 uM at pH 6.0 by thermal denaturation study; procedure, shortened: as §2
[5] = tested on: Nucleic Acid; test: Binding affinity to synthetic oligonucleotide ON20 at 1.0 uM at pH 7.0 by thermal denaturation study
Procedure, shortened: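 DNA/RNA antiparallel duplex: each strand at 1.0 µM in 10 mM sodium phosphate, 140 mM NaCl, 1 mM EDTA, pH 7.0. Heated to 80 °C for 5 min, cooled to 5 °C and held 30 min. Absorbance followed at 260 nm during a 1.0 °C/min temperature ramp; Tm is the first-derivative maximum.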

[6] = tested on: Nucleic Acid; test: Binding affinity to synthetic double stranded DNA D1 at 1.5 uM at pH 7.2 by thermal denaturation study; procedure, shortened: as §1
[7] = tested on: Nucleic Acid; test: Binding affinity to synthetic oligonucleotide ON19 at 1.0 uM at pH 7.2 by thermal denaturation study; procedure, shortened: as §2
[8] = tested on: Nucleic Acid; test: Binding affinity to synthetic double stranded DNA D4 at 1.5 uM at pH 6.0 by thermal denaturation study; procedure, shortened: as §1
[9] = tested on: Nucleic Acid; test: Binding affinity to synthetic double stranded DNA D2 at 1.5 uM at pH 6.0 by thermal denaturation study; procedure, shortened: as §1
[10] = tested on: Nucleic Acid; test: Binding affinity to synthetic double stranded DNA D1 at 1.5 uM at pH 5.0 by thermal denaturation study; procedure, shortened: as §1

SMILES | Tm [1] [°C] | Tm [2] [°C] | Tm [3] [°C] | Tm [4] [°C] | Tm [5] [°C] | Tm [6] [°C] | Tm [7] [°C] | Tm [8] [°C] | Tm [9] [°C] | Tm [10] [°C]
Cc1cn([C@H]2C[C@H](OP(=O)(O)OC[C@H]3O[C@@H](n4cc(C)c(=O)[nH]c4=O)C[C@@H]3O[PH](O)(O)OC[C@H]3O[C@@H](n4cc(C)c(=O)[nH]c4=O)C[C@@H]3OP(=O)(O)OC[C@H]3O[C@@H](n4cc(C)c(=O)[nH]c4=O)C[C@@H]3OP(=O)(O)OC[C@H]3O[C@@H](n4cc(C)c(=O)[nH]c4=O)C[C@@H]3O)[C@@H](COC[C@H](CCOc3ccc(-c4nc5c6ccccc6c6ccccc6c5[nH]4)c4ccccc34)OP(=O)(O)O[C@H]3C[C@H](n4cc(C)c(=O)[nH]c4=O)O[C@@H]3COP(=O)(O)O[C@H]3C[C@H](n4ccc(N)nc4=O)O[C@@H]3COP(=O)(O)O[C@H]3C[C@H](n4cc(C)c(=O)[nH]c4=O)O[C@@H]3COP(=O)(O)O[C@H]3C[C@H](n4cc(C)c(=O)[nH]c4=O)O[C@@H]3COP(=O)(O)O[C@H]3C[C@H](n4cc(C)c(=O)[nH]c4=O)O[C@@H]3COP(=O)(O)O[C@H]3C[C@H](n4ccc(N)nc4=O)O[C@@H]3COP(=O)(O)O[C@H]3C[C@H](n4ccc(N)nc4=O)O[C@@H]3COP(=O)(O)O[C@H]3C[C@H](n4ccc(N)nc4=O)O[C@@H]3COP(=O)(O)O[C@H]3C[C@H](n4ccc(N)nc4=O)O[C@@H]3CO)O2)c(=O)[nH]c1=O | 22.5 | 19.5 | 38.5 | 47.5 | 49.5 | 18.5 | 47.5 | 26 | 21 | –
Cc1cn([C@H]2C[C@H](OP(=O)(O)OC[C@H]3O[C@@H](n4ccc(N)nc4=O)C[C@@H]3OP(=O)(O)OC[C@H]3O[C@@H](n4cc(C)c(=O)[nH]c4=O)C[C@@H]3OP(=O)(O)O[C@@H](CCOc3ccc(-c4nc5c6ccccc6c6ccccc6c5[nH]4)c4ccccc34)COC[C@H]3O[C@@H](n4cc(C)c(=O)[nH]c4=O)C[C@@H]3OP(=O)(O)OC[C@H]3O[C@@H](n4cc(C)c(=O)[nH]c4=O)C[C@@H]3O[PH](O)(O)OC[C@H]3O[C@@H](n4cc(C)c(=O)[nH]c4=O)C[C@@H]3OP(=O)(O)OC[C@H]3O[C@@H](n4cc(C)c(=O)[nH]c4=O)C[C@@H]3OP(=O)(O)OC[C@H]3O[C@@H](n4cc(C)c(=O)[nH]c4=O)C[C@@H]3O)[C@@H](COC[C@H](CCOc3ccc(-c4nc5c6ccccc6c6ccccc6c5[nH]4)c4ccccc34)OP(=O)(O)O[C@H]3C[C@H](n4cc(C)c(=O)[nH]c4=O)O[C@@H]3COP(=O)(O)O[C@H]3C[C@H](n4cc(C)c(=O)[nH]c4=O)O[C@@H]3COP(=O)(O)O[C@H]3C[C@H](n4ccc(N)nc4=O)O[C@@H]3COP(=O)(O)O[C@H]3C[C@H](n4ccc(N)nc4=O)O[C@@H]3COP(=O)(O)O[C@H]3C[C@H](n4ccc(N)nc4=O)O[C@@H]3COP(=O)(O)O[C@H]3C[C@H](n4ccc(N)nc4=O)O[C@@H]3CO)O2)c(=O)[nH]c1=O | 33.5 | 20.5 | 46.5 | 38.5 | 42.5 | 15 | 38.5 | 17.5 | 24 | –
Cc1cn([C@H]2C[C@H](OP(=O)(O)OC[C@H]3O[C@@H](n4ccc(N)nc4=O)C[C@@H]3OP(=O)(O)OC[C@H]3O[C@@H](n4cc(C)c(=O)[nH]c4=O)C[C@@H]3OP(=O)(O)O[C@@H](CCOc3ccc(-c4nc5c6ccccc6c6ccccc6c5[nH]4)cc3)COC[C@H]3O[C@@H](n4cc(C)c(=O)[nH]c4=O)C[C@@H]3OP(=O)(O)OC[C@H]3O[C@@H](n4cc(C)c(=O)[nH]c4=O)C[C@@H]3O[PH](O)(O)OC[C@H]3O[C@@H](n4cc(C)c(=O)[nH]c4=O)C[C@@H]3OP(=O)(O)OC[C@H]3O[C@@H](n4cc(C)c(=O)[nH]c4=O)C[C@@H]3OP(=O)(O)OC[C@H]3O[C@@H](n4cc(C)c(=O)[nH]c4=O)C[C@@H]3O)[C@@H](COC[C@H](CCOc3ccc(-c4nc5c6ccccc6c6ccccc6c5[nH]4)cc3)OP(=O)(O)O[C@H]3C[C@H](n4cc(C)c(=O)[nH]c4=O)O[C@@H]3COP(=O)(O)O[C@H]3C[C@H](n4cc(C)c(=O)[nH]c4=O)O[C@@H]3COP(=O)(O)O[C@H]3C[C@H](n4ccc(N)nc4=O)O[C@@H]3COP(=O)(O)O[C@H]3C[C@H](n4ccc(N)nc4=O)O[C@@H]3COP(=O)(O)O[C@H]3C[C@H](n4ccc(N)nc4=O)O[C@@H]3COP(=O)(O)O[C@H]3C[C@H](n4ccc(N)nc4=O)O[C@@H]3CO)O2)c(=O)[nH]c1=O | 37 | 37.5 | 51.5 | 49 | 49.5 | 37 | 50.5 | 42 | 35.5 | –

Further lines, results first:

Tm [1] [°C] | Tm [2] [°C] | Tm [3] [°C] | Tm [4] [°C] | Tm [5] [°C] | Tm [6] [°C] | Tm [7] [°C] | Tm [8] [°C] | Tm [9] [°C] | Tm [10] [°C] | SMILES
– | – | 10.5 | – | – | – | – | – | – | 33 | Cc1cn([C@H]2C[C@H](OP(=O)(O)OC[C@H]3O[C@@H](n4ccc(N)nc4=O)C[C@@H]3OP(=O)(O)OC[C@H]3O[C@@H](n4cc(C)c(=O)[nH]c4=O)C[C@@H]3OP(=O)(O)OC[C@H]3O[C@@H](n4cc(C)c(=O)[nH]c4=O)C[C@@H]3OP(=O)(O)OC[C@H]3O[C@@H](n4cc(C)c(=O)[nH]c4=O)C[C@@H]3O[PH](O)(O)OC[C@H]3O[C@@H](n4cc(C)c(=O)[nH]c4=O)C[C@@H]3OP(=O)(O)OC[C@H]3O[C@@H](n4cc(C)c(=O)[nH]c4=O)C[C@@H]3OP(=O)(O)OC[C@H]3O[C@@H](n4cc(C)c(=O)[nH]c4=O)C[C@@H]3O)[C@@H](COC[C@H](CCOc3ccc(-c4ncc[nH]4)c4ccccc34)OP(=O)(O)O[C@H]3C[C@H](n4cc(C)c(=O)[nH]c4=O)O[C@@H]3COP(=O)(O)O[C@H]3C[C@H](n4cc(C)c(=O)[nH]c4=O)O[C@@H]3COP(=O)(O)O[C@H]3C[C@H](n4ccc(N)nc4=O)O[C@@H]3COP(=O)(O)O[C@H]3C[C@H](n4ccc(N)nc4=O)O[C@@H]3COP(=O)(O)O[C@H]3C[C@H](n4ccc(N)nc4=O)O[C@@H]3COP(=O)(O)O[C@H]3C[C@H](n4ccc(N)nc4=O)O[C@@H]3CO)O2)c(=O)[nH]c1=O
– | 31.5 | 43.5 | 54 | 55.5 | 20 | 54 | – | – | – | Cc1cn([C@H]2C[C@H](OP(=O)(O)OC[C@H]3O[C@@H](n4cc(C)c(=O)[nH]c4=O)C[C@@H]3OP(=O)(O)OC[C@H]3O[C@@H](n4cc(C)c(=O)[nH]c4=O)C[C@@H]3OP(=O)(O)OC[C@H]3O[C@@H](n4ccc(N)nc4=O)C[C@@H]3OP(=O)(O)OC[C@H]3O[C@@H](n4cc(C)c(=O)[nH]c4=O)C[C@@H]3OP(=O)(O)OC[C@H]3O[C@@H](n4cc(C)c(=O)[nH]c4=O)C[C@@H]3OP(=O)(O)OC[C@H]3O[C@@H](n4cc(C)c(=O)[nH]c4=O)C[C@@H]3O[PH](O)(O)OC[C@H]3O[C@@H](n4cc(C)c(=O)[nH]c4=O)C[C@@H]3OP(=O)(O)OC[C@H]3O[C@@H](n4cc(C)c(=O)[nH]c4=O)C[C@@H]3OP(=O)(O)OC[C@H]3O[C@@H](n4cc(C)c(=O)[nH]c4=O)C[C@@H]3OP(=O)(O)O[C@H](CO)CCOc3ccc(-c4nc5c6ccccc6c6ccccc6c5[nH]4)cc3)[C@@H](COP(=O)(O)O[C@H]3C[C@H](n4ccc(N)nc4=O)O[C@@H]3COP(=O)(O)O[C@H]3C[C@H](n4ccc(N)nc4=O)O[C@@H]3COP(=O)(O)O[C@H]3C[C@H](n4ccc(N)nc4=O)O[C@@H]3COP(=O)(O)O[C@H]3C[C@H](n4ccc(N)nc4=O)O[C@@H]3CO)O2)c(=O)[nH]c1=O
33 | 31.5 | 48.5 | 51 | 53 | 33.5 | 51 | 35.5 | 30.5 | – | Cc1cn([C@H]2C[C@H](OP(=O)(O)OC[C@H]3O[C@@H](n4cc(C)c(=O)[nH]c4=O)C[C@@H]3O[PH](O)(O)OC[C@H]3O[C@@H](n4cc(C)c(=O)[nH]c4=O)C[C@@H]3OP(=O)(O)OC[C@H]3O[C@@H](n4cc(C)c(=O)[nH]c4=O)C[C@@H]3OP(=O)(O)OC[C@H]3O[C@@H](n4cc(C)c(=O)[nH]c4=O)C[C@@H]3O)[C@@H](COC[C@H](CCOc3ccc(-c4nc5c6ccccc6c6ccccc6c5[nH]4)cc3)OP(=O)(O)O[C@H]3C[C@H](n4cc(C)c(=O)[nH]c4=O)O[C@@H]3COP(=O)(O)O[C@H]3C[C@H](n4ccc(N)nc4=O)O[C@@H]3COP(=O)(O)O[C@H]3C[C@H](n4cc(C)c(=O)[nH]c4=O)O[C@@H]3COP(=O)(O)O[C@H]3C[C@H](n4cc(C)c(=O)[nH]c4=O)O[C@@H]3COP(=O)(O)O[C@H]3C[C@H](n4cc(C)c(=O)[nH]c4=O)O[C@@H]3COP(=O)(O)O[C@H]3C[C@H](n4ccc(N)nc4=O)O[C@@H]3COP(=O)(O)O[C@H]3C[C@H](n4ccc(N)nc4=O)O[C@@H]3COP(=O)(O)O[C@H]3C[C@H](n4ccc(N)nc4=O)O[C@@H]3COP(=O)(O)O[C@H]3C[C@H](n4ccc(N)nc4=O)O[C@@H]3CO)O2)c(=O)[nH]c1=O
